Test results published in ChEMBL document CHEMBL1140994, “Ranking the selectivity of PubChem screening hits by activity-based protein profiling: MMP13 as a case study” (Bioorg Med Chem, 2009).
Activity calls are given as the source filed them. The calls are words filed in the database; no cut-off is given here.

Assays:
Collagenase 3 [1] = target: T1, Collagenase 3 (Homo sapiens, UniProt P45452); test: Inhibition of human recombinant MMP13 by HxBPyne probe-based competitive activity based protein profiling assay
Collagenase 3 [2] = target: T1, Collagenase 3; test: Inhibition of human recombinant MMP13 by fluorogenic substrate assay
[3] = target: T2, Matrix metalloproteinase-9 (Homo sapiens, UniProt P14780); test: Inhibition of human recombinant MMP9 by fluorogenic substrate assay
T2 sequence (P14780 whole entry): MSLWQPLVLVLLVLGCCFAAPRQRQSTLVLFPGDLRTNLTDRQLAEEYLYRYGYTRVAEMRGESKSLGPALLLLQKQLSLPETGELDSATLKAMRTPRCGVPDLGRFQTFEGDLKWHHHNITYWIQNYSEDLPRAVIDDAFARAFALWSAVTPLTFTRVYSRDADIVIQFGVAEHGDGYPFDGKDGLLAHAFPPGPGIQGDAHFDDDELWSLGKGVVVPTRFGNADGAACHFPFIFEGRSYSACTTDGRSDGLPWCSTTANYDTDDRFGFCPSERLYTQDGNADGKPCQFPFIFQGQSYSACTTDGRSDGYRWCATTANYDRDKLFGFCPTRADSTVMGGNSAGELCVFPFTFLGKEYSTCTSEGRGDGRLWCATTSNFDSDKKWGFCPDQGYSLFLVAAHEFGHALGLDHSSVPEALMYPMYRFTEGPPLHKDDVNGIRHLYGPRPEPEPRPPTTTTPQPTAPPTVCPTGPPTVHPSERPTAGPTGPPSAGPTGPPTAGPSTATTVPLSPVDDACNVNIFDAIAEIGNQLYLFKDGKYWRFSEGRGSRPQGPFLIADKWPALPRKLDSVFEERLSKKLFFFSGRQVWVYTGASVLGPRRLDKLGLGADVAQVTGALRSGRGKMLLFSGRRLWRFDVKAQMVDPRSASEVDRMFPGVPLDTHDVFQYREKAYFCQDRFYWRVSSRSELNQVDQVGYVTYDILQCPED
Outline: (§1)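 Enzyme (MMP8 6 nM, MMP9 2 nM, MMP13 1.5 nM final) preincubated with inhibitor 30 min in 50 mM HEPES pH 7.5, 10 mM CaCl2, 0.05% Brij-35, at RT. Mca-PLGL-Dpa-AR-NH2 added at 5 μM; fluorescence (ex 328/em 393 nm) read each minute for 10 min. Initial rates by linear least squares; IC50 from variable-slope sigmoidal fit. Triplicate; mean with 95% CI.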

[4] = target: Stromelysin-2 (Homo sapiens) (UniProt P09238); test: Inhibition of human recombinant MMP10 at 200 uM by HxBPyne probe-based competitive activity based protein profiling assay in presence of 5 uM HxBpane competitor
Stromelysin-2 (Homo sapiens), sequence (P09238 99-476 limits assumed): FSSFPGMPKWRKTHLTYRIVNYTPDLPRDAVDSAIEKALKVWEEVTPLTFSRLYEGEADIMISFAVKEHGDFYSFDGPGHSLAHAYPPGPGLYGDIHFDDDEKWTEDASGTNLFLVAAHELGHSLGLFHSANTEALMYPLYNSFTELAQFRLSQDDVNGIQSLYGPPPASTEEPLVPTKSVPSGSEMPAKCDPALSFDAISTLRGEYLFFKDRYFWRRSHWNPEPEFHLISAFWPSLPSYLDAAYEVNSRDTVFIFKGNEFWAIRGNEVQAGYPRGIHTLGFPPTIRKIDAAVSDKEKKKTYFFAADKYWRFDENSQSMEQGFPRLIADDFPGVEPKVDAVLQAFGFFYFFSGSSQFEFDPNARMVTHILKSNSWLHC
Outline: (§2)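 Recombinant enzyme at 0.5 μM final in mouse liver soluble proteome (1 mg protein/mL in PBS). HxBPyne probe cocktail 0.5 μM total final, with inhibitor 200 μM or DMSO. Preincubated 30 min on ice, then UV 365 nm for 1 h on ice. Rhodamine-azide click chemistry, 1 h RT in dark. SDS-PAGE with in-gel fluorescence; band intensity given as % of DMSO control.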

Neutrophil collagenase [5] = target: T3, Neutrophil collagenase (Homo sapiens, UniProt P22894); test: Inhibition of human recombinant MMP8 by fluorogenic substrate assay; outline: as §1
Target sequence in this assay (P22894 whole entry, the tested form may be a part): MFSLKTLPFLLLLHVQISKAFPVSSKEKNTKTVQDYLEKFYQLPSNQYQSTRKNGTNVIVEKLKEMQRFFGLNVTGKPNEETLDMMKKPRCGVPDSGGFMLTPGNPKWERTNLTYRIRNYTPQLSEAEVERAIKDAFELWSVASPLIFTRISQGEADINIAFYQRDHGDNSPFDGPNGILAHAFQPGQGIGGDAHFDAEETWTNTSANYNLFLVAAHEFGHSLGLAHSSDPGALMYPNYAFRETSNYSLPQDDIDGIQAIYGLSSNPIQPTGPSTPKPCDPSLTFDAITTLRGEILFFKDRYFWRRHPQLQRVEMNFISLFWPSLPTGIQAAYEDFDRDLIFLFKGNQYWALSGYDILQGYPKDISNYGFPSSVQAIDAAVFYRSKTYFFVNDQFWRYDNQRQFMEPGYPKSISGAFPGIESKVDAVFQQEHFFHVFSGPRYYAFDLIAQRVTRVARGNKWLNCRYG

[6] = target: T4, Disintegrin and metalloproteinase domain-containing protein 8 (Homo sapiens) (UniProt P78325); test: Inhibition of human recombinant ADAM8 at 200 uM by HxBPyne probe-based competitive activity based protein profiling assay in presence of 5 uM HxBpane competitor; outline: as §2
T4 sequence (whole entry): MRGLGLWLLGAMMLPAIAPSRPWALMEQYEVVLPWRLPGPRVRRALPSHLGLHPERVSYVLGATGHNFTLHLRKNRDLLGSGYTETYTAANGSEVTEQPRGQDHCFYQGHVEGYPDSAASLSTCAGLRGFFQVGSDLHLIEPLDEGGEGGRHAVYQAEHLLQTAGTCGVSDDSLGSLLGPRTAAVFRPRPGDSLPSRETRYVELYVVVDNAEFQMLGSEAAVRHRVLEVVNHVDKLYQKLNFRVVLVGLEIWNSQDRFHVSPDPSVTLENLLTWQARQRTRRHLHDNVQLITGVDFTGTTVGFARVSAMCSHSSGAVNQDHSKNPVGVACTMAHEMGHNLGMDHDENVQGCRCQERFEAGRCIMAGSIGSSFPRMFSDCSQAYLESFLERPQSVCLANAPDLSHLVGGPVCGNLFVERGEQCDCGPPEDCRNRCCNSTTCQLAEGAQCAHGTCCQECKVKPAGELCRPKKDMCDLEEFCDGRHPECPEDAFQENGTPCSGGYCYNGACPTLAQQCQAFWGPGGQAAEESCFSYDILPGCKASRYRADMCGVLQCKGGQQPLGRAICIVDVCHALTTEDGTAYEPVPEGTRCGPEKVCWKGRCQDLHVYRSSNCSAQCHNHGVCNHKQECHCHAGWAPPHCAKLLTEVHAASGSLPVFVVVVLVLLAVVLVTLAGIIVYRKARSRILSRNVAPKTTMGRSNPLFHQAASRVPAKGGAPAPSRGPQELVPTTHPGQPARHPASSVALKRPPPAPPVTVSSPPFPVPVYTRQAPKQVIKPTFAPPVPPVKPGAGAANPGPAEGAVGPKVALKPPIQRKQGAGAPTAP

[7] = target: T2, Matrix metalloproteinase-9; test: Inhibition of human recombinant MMP9 at 200 uM by HxBP-Rh probe-based competitive activity based protein profiling assay in presence of 200 uM HxBP-alkyne
Outline: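 Enzyme 0.5 μM final, in PBS (ADAMTS4, neprilysin) or in 1 mg/mL mouse liver soluble proteome (MMP9). HxBP-Rh probe 0.5 μM final with 200 μM inhibitor or DMSO. Preincubated 30 min on ice, UV 365 nm 1 h on ice. Deglycosylated with PNGase F, then SDS-PAGE with fluorescence scanning. Activity given relative to DMSO control.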

[8] = target: Stromelysin-1 (Homo sapiens) (UniProt P08254); test: Inhibition of human recombinant MMP3 at 200 uM by HxBPyne probe-based competitive activity based protein profiling assay in presence of 5 uM HxBpane competitor; outline: as §2
Stromelysin-1 (Homo sapiens), sequence (P08254 100-477 limits assumed): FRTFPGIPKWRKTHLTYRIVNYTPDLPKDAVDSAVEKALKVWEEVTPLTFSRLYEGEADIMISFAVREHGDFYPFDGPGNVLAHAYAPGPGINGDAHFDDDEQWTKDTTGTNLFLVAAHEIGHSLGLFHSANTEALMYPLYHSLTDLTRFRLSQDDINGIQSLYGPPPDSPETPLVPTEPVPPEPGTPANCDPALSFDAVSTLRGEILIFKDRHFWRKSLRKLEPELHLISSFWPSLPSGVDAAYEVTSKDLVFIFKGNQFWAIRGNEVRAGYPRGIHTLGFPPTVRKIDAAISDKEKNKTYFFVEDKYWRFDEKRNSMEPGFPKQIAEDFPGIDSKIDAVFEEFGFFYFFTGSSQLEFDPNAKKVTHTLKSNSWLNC

Neutrophil collagenase [9] = target: T3, Neutrophil collagenase; test: Inhibition of human recombinant MMP8 at 200 uM by HxBPyne probe-based competitive activity based protein profiling assay in presence of 5 uM HxBpane competitor; outline: as §2
Target sequence in this assay (P22894 101-467 limits assumed): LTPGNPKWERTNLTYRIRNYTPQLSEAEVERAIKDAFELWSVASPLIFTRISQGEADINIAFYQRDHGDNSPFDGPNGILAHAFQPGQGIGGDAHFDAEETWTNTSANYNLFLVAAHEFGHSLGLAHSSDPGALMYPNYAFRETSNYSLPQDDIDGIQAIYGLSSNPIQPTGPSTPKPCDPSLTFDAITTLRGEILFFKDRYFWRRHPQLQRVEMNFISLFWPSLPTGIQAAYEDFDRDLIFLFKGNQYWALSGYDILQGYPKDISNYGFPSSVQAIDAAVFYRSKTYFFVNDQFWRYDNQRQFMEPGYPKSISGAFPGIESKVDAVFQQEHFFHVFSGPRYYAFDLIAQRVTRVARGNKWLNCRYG

[10] = target: 72 kDa type IV collagenase (Homo sapiens) (UniProt P08253); test: Inhibition of human recombinant MMP2 at 200 uM by HxBPyne probe-based competitive activity based protein profiling assay in presence of 5 uM HxBpane competitor; outline: as §2
72 kDa type IV collagenase (Homo sapiens), sequence (P08253 110-660 limits assumed): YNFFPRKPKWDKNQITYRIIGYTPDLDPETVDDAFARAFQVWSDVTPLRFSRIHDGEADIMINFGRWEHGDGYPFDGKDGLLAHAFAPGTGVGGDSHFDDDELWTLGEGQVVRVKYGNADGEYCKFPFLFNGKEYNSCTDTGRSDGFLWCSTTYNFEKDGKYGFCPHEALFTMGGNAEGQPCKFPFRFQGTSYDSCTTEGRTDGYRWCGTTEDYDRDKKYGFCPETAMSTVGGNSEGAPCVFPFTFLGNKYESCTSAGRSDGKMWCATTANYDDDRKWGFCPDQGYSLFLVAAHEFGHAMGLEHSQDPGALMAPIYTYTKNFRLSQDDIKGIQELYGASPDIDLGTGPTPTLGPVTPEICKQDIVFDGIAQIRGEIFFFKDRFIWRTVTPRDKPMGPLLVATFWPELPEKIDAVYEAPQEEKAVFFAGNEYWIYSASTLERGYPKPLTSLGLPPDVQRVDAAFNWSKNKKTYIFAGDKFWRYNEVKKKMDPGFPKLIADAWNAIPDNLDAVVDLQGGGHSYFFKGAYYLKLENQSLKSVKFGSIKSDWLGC

[11] = target: Macrophage metalloelastase (Homo sapiens) (UniProt P39900); test: Inhibition of human recombinant MMP12 at 200 uM by HxBPyne probe-based competitive activity based protein profiling assay in presence of 5 uM HxBpane competitor; outline: as §2
Macrophage metalloelastase (Homo sapiens), sequence (P39900 106-470 limits assumed): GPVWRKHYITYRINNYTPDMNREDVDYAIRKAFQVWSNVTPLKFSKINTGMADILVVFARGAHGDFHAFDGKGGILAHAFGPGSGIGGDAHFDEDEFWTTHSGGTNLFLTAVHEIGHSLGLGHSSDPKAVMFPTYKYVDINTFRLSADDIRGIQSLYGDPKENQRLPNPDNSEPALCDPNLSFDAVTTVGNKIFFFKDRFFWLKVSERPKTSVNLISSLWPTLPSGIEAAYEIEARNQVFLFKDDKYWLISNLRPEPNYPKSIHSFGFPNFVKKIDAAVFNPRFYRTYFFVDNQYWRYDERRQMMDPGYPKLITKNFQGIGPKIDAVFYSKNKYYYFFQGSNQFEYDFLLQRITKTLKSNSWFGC

[12] = target: Matrix metalloproteinase-16 (Homo sapiens) (UniProt P51512); test: Inhibition of human recombinant MMP16 at 200 uM by HxBPyne probe-based competitive activity based protein profiling assay in presence of 5 uM HxBpane competitor; outline: as §2
Matrix metalloproteinase-16 (Homo sapiens), sequence (P51512 whole entry): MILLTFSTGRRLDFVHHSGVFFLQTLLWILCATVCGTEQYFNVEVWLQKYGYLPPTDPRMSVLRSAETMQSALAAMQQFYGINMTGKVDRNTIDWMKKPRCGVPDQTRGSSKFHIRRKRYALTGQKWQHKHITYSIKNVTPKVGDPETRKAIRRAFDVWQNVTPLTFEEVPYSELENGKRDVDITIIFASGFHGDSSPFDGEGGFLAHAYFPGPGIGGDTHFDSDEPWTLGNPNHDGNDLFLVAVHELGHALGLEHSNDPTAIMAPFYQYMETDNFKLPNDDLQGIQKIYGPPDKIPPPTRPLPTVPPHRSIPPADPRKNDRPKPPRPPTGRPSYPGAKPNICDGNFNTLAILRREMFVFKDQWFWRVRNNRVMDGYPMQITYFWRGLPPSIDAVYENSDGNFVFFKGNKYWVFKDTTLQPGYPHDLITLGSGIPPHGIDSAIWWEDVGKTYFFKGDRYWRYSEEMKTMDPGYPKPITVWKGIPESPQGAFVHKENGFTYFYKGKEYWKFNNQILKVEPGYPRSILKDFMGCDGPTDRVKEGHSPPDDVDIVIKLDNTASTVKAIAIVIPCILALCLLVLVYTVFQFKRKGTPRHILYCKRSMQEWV

[13] = target: Matrix metalloproteinase-15 (Homo sapiens) (UniProt P51511); test: Inhibition of human recombinant MMP15 at 200 uM by HxBPyne probe-based competitive activity based protein profiling assay in presence of 5 uM HxBpane competitor; outline: as §2
Matrix metalloproteinase-15 (Homo sapiens), sequence (P51511 132-669 limits assumed): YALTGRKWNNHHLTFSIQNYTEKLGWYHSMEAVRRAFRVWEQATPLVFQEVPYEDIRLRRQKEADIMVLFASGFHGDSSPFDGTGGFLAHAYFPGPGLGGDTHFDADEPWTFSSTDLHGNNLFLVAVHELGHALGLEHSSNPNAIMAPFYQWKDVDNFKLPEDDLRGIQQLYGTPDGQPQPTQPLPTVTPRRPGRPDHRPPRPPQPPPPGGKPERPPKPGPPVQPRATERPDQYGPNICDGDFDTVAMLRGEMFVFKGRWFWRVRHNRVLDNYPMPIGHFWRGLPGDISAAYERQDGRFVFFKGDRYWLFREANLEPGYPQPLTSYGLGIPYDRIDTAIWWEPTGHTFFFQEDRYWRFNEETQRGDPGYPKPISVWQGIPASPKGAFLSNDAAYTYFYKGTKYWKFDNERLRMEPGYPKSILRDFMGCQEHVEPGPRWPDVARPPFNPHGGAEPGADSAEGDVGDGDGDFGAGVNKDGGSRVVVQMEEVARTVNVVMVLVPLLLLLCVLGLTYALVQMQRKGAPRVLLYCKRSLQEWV

[14] = target: T5, A disintegrin and metalloproteinase with thrombospondin motifs 5 (Homo sapiens) (UniProt Q9UNA0); test: Inhibition of human recombinant ADAMTS5 at 200 uM by HxBPyne probe-based competitive activity based protein profiling assay in presence of 5 uM HxBpane competitor; outline: as §2
T5 sequence (whole entry): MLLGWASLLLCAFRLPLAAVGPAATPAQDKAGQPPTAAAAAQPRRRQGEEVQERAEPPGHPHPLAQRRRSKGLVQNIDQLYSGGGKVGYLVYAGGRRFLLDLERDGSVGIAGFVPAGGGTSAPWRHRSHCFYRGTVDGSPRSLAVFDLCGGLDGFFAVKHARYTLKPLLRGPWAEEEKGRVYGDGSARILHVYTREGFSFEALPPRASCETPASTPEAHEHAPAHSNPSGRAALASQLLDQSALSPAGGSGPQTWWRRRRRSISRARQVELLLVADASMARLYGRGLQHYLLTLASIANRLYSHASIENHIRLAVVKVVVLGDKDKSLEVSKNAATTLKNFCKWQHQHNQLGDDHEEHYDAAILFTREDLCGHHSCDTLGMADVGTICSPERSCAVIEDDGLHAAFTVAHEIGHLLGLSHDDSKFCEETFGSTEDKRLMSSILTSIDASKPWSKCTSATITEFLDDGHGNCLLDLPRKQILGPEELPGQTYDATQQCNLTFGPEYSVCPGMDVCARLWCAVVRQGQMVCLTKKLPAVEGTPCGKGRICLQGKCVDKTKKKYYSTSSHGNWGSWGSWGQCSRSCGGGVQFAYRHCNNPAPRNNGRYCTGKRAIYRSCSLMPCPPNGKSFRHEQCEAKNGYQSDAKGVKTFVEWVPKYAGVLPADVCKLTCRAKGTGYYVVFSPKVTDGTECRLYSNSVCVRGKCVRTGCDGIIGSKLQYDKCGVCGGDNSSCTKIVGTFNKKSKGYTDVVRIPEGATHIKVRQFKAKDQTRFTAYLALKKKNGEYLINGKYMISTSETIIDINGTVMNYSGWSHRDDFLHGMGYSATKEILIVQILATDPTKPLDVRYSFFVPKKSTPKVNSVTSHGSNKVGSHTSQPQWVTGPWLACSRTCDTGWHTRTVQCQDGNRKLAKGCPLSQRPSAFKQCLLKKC

[15] = target: T6, Stromelysin-3 (Homo sapiens) (UniProt P24347); test: Inhibition of human recombinant MMP11 at 200 uM by HxBPyne probe-based competitive activity based protein profiling assay in presence of 5 uM HxBpane competitor; outline: as §2
T6 sequence (whole entry): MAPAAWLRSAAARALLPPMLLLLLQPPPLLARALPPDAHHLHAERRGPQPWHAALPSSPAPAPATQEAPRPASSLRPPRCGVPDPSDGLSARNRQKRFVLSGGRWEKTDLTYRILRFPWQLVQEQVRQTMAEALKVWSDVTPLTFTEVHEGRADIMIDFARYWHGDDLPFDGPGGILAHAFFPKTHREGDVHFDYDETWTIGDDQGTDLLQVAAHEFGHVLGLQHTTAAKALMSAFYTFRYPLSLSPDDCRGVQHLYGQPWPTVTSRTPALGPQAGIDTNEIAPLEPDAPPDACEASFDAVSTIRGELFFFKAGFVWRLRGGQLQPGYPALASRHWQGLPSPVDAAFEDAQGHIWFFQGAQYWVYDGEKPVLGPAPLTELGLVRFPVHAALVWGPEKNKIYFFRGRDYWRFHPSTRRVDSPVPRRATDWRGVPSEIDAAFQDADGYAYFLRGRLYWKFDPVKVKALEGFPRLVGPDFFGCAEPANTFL

[16] = target: Matrix metalloproteinase-24 (Homo sapiens) (UniProt Q9Y5R2); test: Inhibition of human recombinant MMP24 at 200 uM by HxBPyne probe-based competitive activity based protein profiling assay in presence of 5 uM HxBpane competitor; outline: as §2
[17] = target: Matrix metalloproteinase-14 (Homo sapiens) (UniProt P50281); test: Inhibition of human recombinant MMP14 at 200 uM by HxBPyne probe-based competitive activity based protein profiling assay in presence of 5 uM HxBpane competitor; outline: as §2

IC50 (Collagenase 3 [1])	IC50 (Collagenase 3 [2])	IC50 [3]	Activity [4]	IC50 (Neutrophil collagenase [5])	Activity [6]	Activity [7]	Activity [8]	Activity (Neutrophil collagenase [9])	Activity [10]	Activity [11]	Activity [12]	Activity [13]	Activity [14]	Activity [15]	Activity [16]	Activity [17]	SMILES
27 µM	1.3 µM	0.16 µM	Active	0.67 µM	Active	Active	Active	Active	Active	Active	–	–	–	–	–	–	CCCCCCOc1ccc(C(CC(=O)O)C(N)=O)cc1 (stereo unspecified)
13 µM	0.28 µM	14 µM	Active	0.024 µM	–	–	Active	Active	Active	Active	Active	Active	Active	Active	Active	Active	O=C(O)CCC(NS(=O)(=O)c1ccc(-c2ccccc2)cc1)C(=O)O (stereo unspecified)
